# From ChEMBL document CHEMBL2396604, “Synthesis and structure activity relationship of tetrahydroisoquinoline-based potentiators of GluN2C and GluN2D containing N-methyl-D-aspartate receptors” (J Med Chem, 2013)
# Columns and labels:
# Homo sapiens = species on record: Homo sapiens; test: Inhibition of sigma2 receptor (unknown origin) at 5 uM by psychoactive drug screening programme assay
# [1] = molecular target: Glutamate NMDA receptor; Grin1/Grin2a (Rattus norvegicus) (UniProt P35439+Q00959); test: Activity at rat recombinant GluN1/GluN2A receptor expressed in Xenopus oocytes assessesed as effect of glycine/glutamate-induced response at 3 uM by two-electrode voltage clamp technique relative to control; assay type: cell-based; conditions: Oocyte
# Procedure, shortened: (§1)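 Two-electrode voltage clamp of Xenopus oocytes injected with 1–5 ng cRNA and kept in Barth's solution at 15°C for 2–5 days. Oocytes were perfused with 90 mM NaCl, 1.0 KCl, 0.5 BaCl2, 0.005 EDTA, 10 HEPES, pH 7.4, 23°C, and held at -40 mV. Compound was co-applied at 3 µM with agonist from 20 mM DMSO stocks, final DMSO 0.05–0.5%.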
# [2] = molecular target: 5-hydroxytryptamine receptor 6 (Homo sapiens) (UniProt P50406); test: Inhibition of serotonin 5-HT6 receptor (unknown origin) at 5 uM by psychoactive drug screening programme assay
# [3] = molecular target: Alpha-1A adrenergic receptor (Homo sapiens) (UniProt P35348); test: Inhibition of adrenergic alpha1A receptor (unknown origin) at 5 uM by psychoactive drug screening programme assay
# Sequence of Alpha-1A adrenergic receptor (Homo sapiens) (P35348 whole entry): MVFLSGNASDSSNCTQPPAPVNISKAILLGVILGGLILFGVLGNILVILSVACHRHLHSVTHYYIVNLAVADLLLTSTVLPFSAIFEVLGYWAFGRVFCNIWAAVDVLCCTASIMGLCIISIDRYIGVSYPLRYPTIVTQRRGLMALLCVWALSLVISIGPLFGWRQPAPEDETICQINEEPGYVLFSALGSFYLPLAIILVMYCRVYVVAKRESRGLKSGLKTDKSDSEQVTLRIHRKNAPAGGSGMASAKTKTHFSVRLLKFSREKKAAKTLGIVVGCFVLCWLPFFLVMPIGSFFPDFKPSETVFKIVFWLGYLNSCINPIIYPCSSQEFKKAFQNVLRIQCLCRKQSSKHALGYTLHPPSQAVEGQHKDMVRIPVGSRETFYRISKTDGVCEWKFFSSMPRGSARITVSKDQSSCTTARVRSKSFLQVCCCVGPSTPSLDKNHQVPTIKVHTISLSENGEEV
# Procedure, shortened: (§2)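 Radioligand binding screen run by PDSP. Displacement of ligand binding was measured with test compound at 5 µM, n=4 per target.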
# [4] = molecular target: Mu-type opioid receptor (Homo sapiens) (UniProt P35372); test: Inhibition of mu opioid receptor (unknown origin) at 5 uM by psychoactive drug screening programme assay; procedure, shortened: as §2
# [5] = molecular target: Alpha-1B adrenergic receptor (Homo sapiens) (UniProt P35368); test: Inhibition of adrenergic alpha1B receptor (unknown origin) at 5 uM by psychoactive drug screening programme assay; procedure, shortened: as §2
# [6] = molecular target: Delta-type opioid receptor (Homo sapiens) (UniProt P41143); test: Inhibition of delta opioid receptor (unknown origin) at 5 uM by psychoactive drug screening programme assay; procedure, shortened: as §2
# [7] = molecular target: Alpha-2A adrenergic receptor (Homo sapiens) (UniProt P08913); test: Inhibition of adrenergic alpha2A receptor (unknown origin) at 5 uM by psychoactive drug screening programme assay; procedure, shortened: as §2
# Sequence of Alpha-2A adrenergic receptor (Homo sapiens) (P08913 whole entry): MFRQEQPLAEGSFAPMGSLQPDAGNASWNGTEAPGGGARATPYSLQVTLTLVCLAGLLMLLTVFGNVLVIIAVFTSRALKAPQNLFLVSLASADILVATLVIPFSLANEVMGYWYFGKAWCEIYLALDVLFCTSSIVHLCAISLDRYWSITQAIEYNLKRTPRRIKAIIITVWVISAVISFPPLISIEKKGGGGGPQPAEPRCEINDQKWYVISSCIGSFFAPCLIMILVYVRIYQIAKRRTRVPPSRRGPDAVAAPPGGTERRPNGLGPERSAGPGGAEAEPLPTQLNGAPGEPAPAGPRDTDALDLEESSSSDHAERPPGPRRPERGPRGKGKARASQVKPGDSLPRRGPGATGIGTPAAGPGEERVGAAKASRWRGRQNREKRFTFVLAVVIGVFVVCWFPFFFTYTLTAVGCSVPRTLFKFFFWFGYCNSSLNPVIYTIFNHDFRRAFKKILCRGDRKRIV
# [8] = molecular target: P2X purinoceptor 2 (Rattus norvegicus) (UniProt P49653); test: Activity at rat recombinant purinergic P2X2 receptor expressed in Xenopus oocytes assessed as effect on ATP-induced activation at 3 uM by two-electrode voltage clamp technique relative to control; assay type: cell-based; conditions: Oocyte; procedure, shortened: as §1
# [9] = molecular target: 5-hydroxytryptamine receptor 2C (Homo sapiens) (UniProt P28335); test: Inhibition of serotonin 5-HT2C receptor (unknown origin) at 5 uM by psychoactive drug screening programme assay; procedure, shortened: as §2
# Sequence of 5-hydroxytryptamine receptor 2C (Homo sapiens) (P28335 whole entry): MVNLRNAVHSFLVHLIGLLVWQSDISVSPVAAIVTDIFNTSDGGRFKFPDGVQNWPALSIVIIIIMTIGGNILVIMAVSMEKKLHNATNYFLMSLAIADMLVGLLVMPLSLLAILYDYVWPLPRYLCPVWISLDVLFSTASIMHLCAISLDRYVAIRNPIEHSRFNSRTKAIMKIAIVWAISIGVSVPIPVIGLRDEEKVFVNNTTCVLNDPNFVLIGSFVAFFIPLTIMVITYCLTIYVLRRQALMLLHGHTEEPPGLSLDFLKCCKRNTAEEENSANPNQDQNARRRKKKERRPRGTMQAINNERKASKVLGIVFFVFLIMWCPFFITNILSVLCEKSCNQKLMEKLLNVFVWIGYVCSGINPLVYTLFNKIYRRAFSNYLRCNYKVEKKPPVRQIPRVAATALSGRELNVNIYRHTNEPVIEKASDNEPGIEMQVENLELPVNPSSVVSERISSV
# [10] = molecular target: 5-hydroxytryptamine receptor 1B (Homo sapiens) (UniProt P28222); test: Inhibition of serotonin 5-HT1B receptor (unknown origin) at 5 uM by psychoactive drug screening programme assay; procedure, shortened: as §2
# [11] = molecular target: Kappa-type opioid receptor (Homo sapiens, UniProt P41145); test: Inhibition of kappa opioid receptor (unknown origin) by psychoactive drug screening programme assay
# [12] = molecular target: Muscarinic acetylcholine receptor M2 (Homo sapiens) (UniProt P08172); test: Inhibition of M2 receptor (unknown origin) at 5 uM by psychoactive drug screening programme assay; procedure, shortened: as §2
# [13] = molecular target: 5-hydroxytryptamine receptor 2A (Homo sapiens) (UniProt P28223); test: Inhibition of serotonin 5-HT2A receptor (unknown origin) at 5 uM by psychoactive drug screening programme assay; procedure, shortened: as §2
# [14] = molecular target: Glutamate receptor 3 (Rattus norvegicus) (UniProt P19492); test: Activity at rat recombinant GluA3 receptor expressed in Xenopus oocytes assessed as effect on glutamate-induced response at 3 uM by two-electrode voltage clamp technique relative to control; assay type: cell-based; conditions: Oocyte; procedure, shortened: as §1
# Sequence of Glutamate receptor 3 (Rattus norvegicus) (P19492 whole entry): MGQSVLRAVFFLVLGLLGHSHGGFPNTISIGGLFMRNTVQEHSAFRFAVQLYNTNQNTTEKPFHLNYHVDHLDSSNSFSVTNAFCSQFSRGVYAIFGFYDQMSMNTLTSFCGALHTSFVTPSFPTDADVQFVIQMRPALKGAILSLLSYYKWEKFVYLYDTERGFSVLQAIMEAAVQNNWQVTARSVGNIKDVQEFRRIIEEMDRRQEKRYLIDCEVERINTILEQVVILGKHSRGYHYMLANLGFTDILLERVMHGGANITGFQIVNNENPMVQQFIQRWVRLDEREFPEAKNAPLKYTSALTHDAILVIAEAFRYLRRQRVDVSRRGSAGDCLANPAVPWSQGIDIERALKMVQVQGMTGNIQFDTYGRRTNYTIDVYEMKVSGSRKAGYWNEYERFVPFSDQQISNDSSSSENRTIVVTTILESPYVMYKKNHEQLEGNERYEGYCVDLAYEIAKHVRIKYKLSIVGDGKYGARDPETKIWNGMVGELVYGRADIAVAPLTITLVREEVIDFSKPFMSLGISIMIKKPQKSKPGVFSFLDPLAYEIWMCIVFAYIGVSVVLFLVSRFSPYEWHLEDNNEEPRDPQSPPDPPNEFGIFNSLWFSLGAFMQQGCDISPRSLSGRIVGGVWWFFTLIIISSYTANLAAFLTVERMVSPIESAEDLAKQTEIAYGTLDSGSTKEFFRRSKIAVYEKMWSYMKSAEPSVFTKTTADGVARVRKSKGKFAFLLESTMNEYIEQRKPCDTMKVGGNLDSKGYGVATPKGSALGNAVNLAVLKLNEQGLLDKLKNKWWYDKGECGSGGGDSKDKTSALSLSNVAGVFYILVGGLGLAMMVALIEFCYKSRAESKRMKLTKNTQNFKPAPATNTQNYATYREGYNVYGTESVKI
# [15] = molecular target: Glutamate receptor ionotropic, kainate 2 (Rattus norvegicus) (UniProt P42260); test: Activity at rat recombinant GluK2 receptor expressed in Xenopus oocytes assessed as effect on glutamate-induced response at 3 uM by two-electrode voltage clamp technique relative to control; assay type: cell-based; conditions: Oocyte; procedure, shortened: as §1
# Sequence of Glutamate receptor ionotropic, kainate 2 (Rattus norvegicus) (P42260 whole entry): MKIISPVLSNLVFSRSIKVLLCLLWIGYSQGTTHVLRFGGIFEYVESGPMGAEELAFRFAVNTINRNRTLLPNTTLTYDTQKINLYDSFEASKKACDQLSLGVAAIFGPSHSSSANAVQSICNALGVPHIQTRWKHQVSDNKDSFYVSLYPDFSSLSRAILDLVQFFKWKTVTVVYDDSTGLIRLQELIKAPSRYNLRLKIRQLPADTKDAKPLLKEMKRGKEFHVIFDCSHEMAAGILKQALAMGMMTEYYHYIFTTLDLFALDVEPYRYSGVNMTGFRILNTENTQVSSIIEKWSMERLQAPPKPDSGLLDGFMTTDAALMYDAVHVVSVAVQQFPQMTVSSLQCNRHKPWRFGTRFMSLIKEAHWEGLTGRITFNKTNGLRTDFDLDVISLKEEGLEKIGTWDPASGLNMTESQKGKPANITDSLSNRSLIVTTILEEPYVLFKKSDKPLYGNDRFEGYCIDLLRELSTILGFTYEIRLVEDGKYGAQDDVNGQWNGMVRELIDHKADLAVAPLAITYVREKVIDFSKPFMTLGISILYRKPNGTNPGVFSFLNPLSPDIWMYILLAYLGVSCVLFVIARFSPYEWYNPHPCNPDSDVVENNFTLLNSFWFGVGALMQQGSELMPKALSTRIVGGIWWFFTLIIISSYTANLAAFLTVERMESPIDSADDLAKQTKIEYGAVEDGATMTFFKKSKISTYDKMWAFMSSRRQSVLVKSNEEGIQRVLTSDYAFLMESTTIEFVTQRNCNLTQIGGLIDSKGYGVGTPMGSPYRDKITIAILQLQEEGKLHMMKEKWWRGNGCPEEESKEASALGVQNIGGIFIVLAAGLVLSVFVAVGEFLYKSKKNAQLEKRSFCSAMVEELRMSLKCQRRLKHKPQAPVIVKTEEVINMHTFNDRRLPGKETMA
# [16] = molecular target: Sodium-dependent noradrenaline transporter (Homo sapiens) (UniProt P23975); test: Inhibition of norepinephrine transporter (unknown origin) at 5 uM by psychoactive drug screening programme assay; procedure, shortened: as §2
# [17] = molecular target: Nicotinic acetylcholine receptor alpha9/alpha10 (Rattus norvegicus) (UniProt P43144+Q9JLB5); test: Activity at rat recombinant alpha9alpha10 nAChR expressed in Xenopus oocytes assessed as effect on acetylcholine-induced response at 3 uM by two-electrode voltage clamp technique relative to control; assay type: cell-based; conditions: Oocyte; procedure, shortened: as §1
# [18] = molecular target: 5-hydroxytryptamine receptor 1E (Homo sapiens) (UniProt P28566); test: Inhibition of serotonin 5-HT1E receptor (unknown origin) at 5 uM by psychoactive drug screening programme assay; procedure, shortened: as §2
# [19] = molecular target: Glutamate receptor ionotropic, kainate 1 (Rattus norvegicus) (UniProt P22756); test: Activity at rat recombinant GluK1 receptor expressed in Xenopus oocytes assessed as effect on glutamate-induced response at 3 uM by two-electrode voltage clamp technique relative to control; assay type: cell-based; conditions: Oocyte; procedure, shortened: as §1
# Sequence of Glutamate receptor ionotropic, kainate 1 (Rattus norvegicus) (P22756 whole entry): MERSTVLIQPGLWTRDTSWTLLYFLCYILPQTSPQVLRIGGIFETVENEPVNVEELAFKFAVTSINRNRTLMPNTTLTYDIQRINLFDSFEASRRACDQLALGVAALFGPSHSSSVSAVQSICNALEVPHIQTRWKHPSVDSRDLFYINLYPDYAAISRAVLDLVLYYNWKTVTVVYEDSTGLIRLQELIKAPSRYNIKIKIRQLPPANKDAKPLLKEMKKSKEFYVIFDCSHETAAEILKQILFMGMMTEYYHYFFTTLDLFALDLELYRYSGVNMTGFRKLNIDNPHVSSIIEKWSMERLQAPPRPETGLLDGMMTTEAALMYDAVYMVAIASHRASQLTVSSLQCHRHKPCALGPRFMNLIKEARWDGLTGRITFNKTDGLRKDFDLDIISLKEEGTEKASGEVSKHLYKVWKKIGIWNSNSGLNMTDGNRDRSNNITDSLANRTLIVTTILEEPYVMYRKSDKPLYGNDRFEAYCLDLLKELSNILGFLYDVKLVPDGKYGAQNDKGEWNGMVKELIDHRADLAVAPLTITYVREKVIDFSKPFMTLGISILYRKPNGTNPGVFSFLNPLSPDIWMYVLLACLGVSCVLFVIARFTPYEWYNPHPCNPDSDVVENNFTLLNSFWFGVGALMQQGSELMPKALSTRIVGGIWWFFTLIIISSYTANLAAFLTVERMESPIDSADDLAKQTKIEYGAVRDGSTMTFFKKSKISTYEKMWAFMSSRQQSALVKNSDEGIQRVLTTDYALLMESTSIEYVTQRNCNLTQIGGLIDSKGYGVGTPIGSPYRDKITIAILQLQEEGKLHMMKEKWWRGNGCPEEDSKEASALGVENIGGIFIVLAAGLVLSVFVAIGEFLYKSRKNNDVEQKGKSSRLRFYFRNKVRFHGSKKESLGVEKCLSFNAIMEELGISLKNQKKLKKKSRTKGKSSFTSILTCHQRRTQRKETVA
# [20] = molecular target: Sigma non-opioid intracellular receptor 1 (Homo sapiens) (UniProt Q99720); test: Inhibition of sigma1 receptor (unknown origin) at 5 uM by psychoactive drug screening programme assay
# Sequence of Sigma non-opioid intracellular receptor 1 (Homo sapiens) (Q99720 whole entry): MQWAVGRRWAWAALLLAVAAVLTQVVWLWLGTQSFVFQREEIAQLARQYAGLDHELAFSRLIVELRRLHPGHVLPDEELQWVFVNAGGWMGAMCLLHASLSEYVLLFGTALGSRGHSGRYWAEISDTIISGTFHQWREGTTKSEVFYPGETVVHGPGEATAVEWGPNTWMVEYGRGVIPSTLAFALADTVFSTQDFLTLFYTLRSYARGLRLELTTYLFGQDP
# [21] = molecular target: Histamine H1 receptor (Homo sapiens) (UniProt P35367); test: Inhibition of H1 histamine receptor (unknown origin) at 5 uM by psychoactive drug screening programme assay; procedure, shortened: as §2
# [22] = molecular target: 5-hydroxytryptamine receptor 7 (Homo sapiens) (UniProt P34969); test: Inhibition of serotonin 5-HT7 receptor (unknown origin) at 5 uM by psychoactive drug screening programme assay
# [23] = molecular target: Glutamate NMDA receptor; Grin1/Grin2b (Rattus norvegicus) (UniProt P35439+Q00960); test: Activity at rat recombinant GluN1/GluN2B receptor expressed in Xenopus oocytes assessed as effect of glycine/glutamate-induced response at 3 uM by two-electrode voltage clamp technique relative to control; assay type: cell-based; conditions: Oocyte; procedure, shortened: as §1
# [24] = molecular target: 5-hydroxytryptamine receptor 5A (Homo sapiens) (UniProt P47898); test: Inhibition of serotonin 5-HT5A receptor (unknown origin) at 5 uM by psychoactive drug screening programme assay
# [25] = molecular target: D(1A) dopamine receptor (Homo sapiens) (UniProt P21728); test: Inhibition of dopamine D1 receptor (unknown origin) at 5 uM by psychoactive drug screening programme assay; procedure, shortened: as §2
# [26] = molecular target: 5-hydroxytryptamine receptor 3A (Homo sapiens) (UniProt P46098); test: Inhibition of serotonin 5-HT3 receptor (unknown origin) at 5 uM by psychoactive drug screening programme assay
# Sequence of 5-hydroxytryptamine receptor 3A (Homo sapiens) (P46098 whole entry): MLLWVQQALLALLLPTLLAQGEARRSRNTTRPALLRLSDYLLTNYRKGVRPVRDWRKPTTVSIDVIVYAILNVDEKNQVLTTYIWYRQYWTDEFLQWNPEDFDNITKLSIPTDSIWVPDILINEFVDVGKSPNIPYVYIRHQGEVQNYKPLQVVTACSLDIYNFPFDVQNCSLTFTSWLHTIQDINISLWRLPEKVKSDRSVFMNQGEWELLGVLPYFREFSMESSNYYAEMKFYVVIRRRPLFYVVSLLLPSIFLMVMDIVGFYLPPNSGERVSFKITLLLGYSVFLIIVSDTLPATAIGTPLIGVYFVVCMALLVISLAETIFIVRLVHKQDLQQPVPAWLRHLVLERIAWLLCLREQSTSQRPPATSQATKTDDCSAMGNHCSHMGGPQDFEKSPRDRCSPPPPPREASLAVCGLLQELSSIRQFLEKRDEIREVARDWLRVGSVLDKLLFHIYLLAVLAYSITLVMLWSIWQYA
# [27] = molecular target: Glutamate NMDA receptor; Grin1/Grin2c (Rattus norvegicus) (UniProt P35439+Q00961); test: Activity at rat recombinant GluN1/GluN2C receptor expressed in Xenopus oocytes assessesed as effect of glycine/glutamate-induced response at 3 uM by two-electrode voltage clamp technique relative to control; assay type: cell-based; conditions: Oocyte; procedure, shortened: as §1
# [28] = molecular target: Glutamate receptor 2 (Rattus norvegicus) (UniProt P19491); test: Activity at rat recombinant GluA2 receptor expressed in Xenopus oocytes assessed as effect on glutamate-induced response at 3 uM by two-electrode voltage clamp technique relative to control; assay type: cell-based; conditions: Oocyte; procedure, shortened: as §1
# [29] = molecular target: Sodium-dependent serotonin transporter (Homo sapiens) (UniProt P31645); test: Inhibition of serotonin transporter (unknown origin) at 5 uM by psychoactive drug screening programme assay
smiles,measurement,setting,value
COc1ccc(OCC2c3ccc(OCc4ccccc4)cc3CCN2C(=O)c2cccc(Br)c2)cc1 (stereo not given),inhibition,Homo sapiens,< 50%
same,Activity,[1],105%
same,inhibition,[2],< 50%
same,inhibition,[3],< 50%
same,inhibition,[4],< 50%
same,inhibition,[5],< 50%
same,inhibition,[6],< 50%
same,inhibition,[7],< 50%
same,Activity,[8],94%
same,inhibition,[9],< 50%
same,inhibition,[10],< 50%
same,Ki,[11],> 5 µM
same,inhibition,[12],< 50%
same,inhibition,[13],< 50%
same,Activity,[14],99%
same,Activity,[15],98%
same,inhibition,[16],< 50%
same,Activity,[17],92%
same,inhibition,[18],< 50%
same,Activity,[19],101%
same,inhibition,[20],< 50%
same,inhibition,[21],< 50%
same,inhibition,[22],< 50%
same,Activity,[23],102%
same,inhibition,[24],< 50%
same,inhibition,[25],< 50%
same,inhibition,[26],< 50%
same,Activity,[27],247%
same,Activity,[28],97%
same,inhibition,[29],< 50%
